≈ marks a conversion by molar mass, not a printed value. Read-outs that look alike come from different tables or passages of the source.

Experiment [1] concerns cytoplasmic protein synthesis in wheat germ extracts. As to conditions: wheat germ extract; at 30 μM; cited from earlier work.
Experiment [2] shares this test system. Description: Wheat germ extract poly-Phe cytoplasmic protein synthesis assay. Type of experiment: biochemical. As to conditions: poly-U mRNA, compound to 132 μM. The method in brief: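 Cytoplasmic poly-Phe synthesis in wheat germ extract programmed with poly-U mRNA, yeast tRNAPhe and [3H]phenylalanine. Levels of mRNA, tRNA, label and Mg++ were optimized for poly-Phe synthesis. Cycloheximide served as reference protein-synthesis inhibitor.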

A further experiment concerns E. coli (ATCC 25922). Kind of experiment: Broth microdilution MIC. Type of experiment: cell-based. The settings on record: Escherichia coli, ATCC25922.
Experiment [3] has as its system P. aeruginosa (hypersensitive). Description: Broth microdilution MIC. The settings on record: Pseudomonas aeruginosa, ATCC35151. It counts as cell-based. (Broth dilution looks for growth in wells or tubes with falling amounts of substance.)
The subject of a further experiment is E. faecalis (ATCC 29212). Kind of experiment: Broth microdilution MIC. It counts as cell-based. The settings on record: Enterococcus faecalis, ATCC29212.
The next experiment concerns the target P. aeruginosa PheRS (Pseudomonas aeruginosa, UniProt Q9I0A3). Description: tRNA aminoacylation assay in SPA format, P. aeruginosa PheRS. It counts as biochemical.
In experiment [4] the test system is P. aeruginosa (ATCC 47085). Description: Broth microdilution MIC. Type of experiment: cell-based. The settings on record: Pseudomonas aeruginosa, ATCC47085.
In another experiment the target is S. pneumoniae PheRS (Streptococcus pneumoniae serotype 2, UniProt Q04LU1). Description: tRNA aminoacylation assay in SPA format, S. pneumoniae PheRS. Type of experiment: biochemical.
For experiment [5], the system named is M. catarrhalis (ATCC 25238). Description: Broth microdilution MIC. Type of experiment: cell-based. The settings on record: Moraxella catarrhalis, ATCC25238.
Another experiment has as its system E. coli tolC. Description: Broth microdilution MIC. Type of experiment: cell-based. The settings on record: Escherichia coli.
Experiment [6] relates to P. aeruginosa PAO200 (efflux mutant). Description: Broth microdilution MIC. It counts as cell-based. As to conditions: Pseudomonas aeruginosa.
In experiment [7] the test system is H. influenzae (ATCC 49766). Kind of experiment: Broth microdilution MIC. Type of experiment: cell-based. The settings on record: Haemophilus influenzae, ATCC49766.
Experiment [8] has as its system S. pneumoniae (ATCC 49619). Description: Broth microdilution MIC. Type of experiment: cell-based. The settings on record: Streptococcus pneumoniae, ATCC49619.
For a further experiment, the system named is S. aureus (ATCC 29213). Kind of experiment: Broth microdilution MIC. Type of experiment: cell-based. The settings on record: Staphylococcus aureus, ATCC29213.
For experiment [9], the target named is T1, human mitochondrial PheRS (hmPheRS) (Homo sapiens, UniProt O95363).
T1 sequence (O95363 1-451): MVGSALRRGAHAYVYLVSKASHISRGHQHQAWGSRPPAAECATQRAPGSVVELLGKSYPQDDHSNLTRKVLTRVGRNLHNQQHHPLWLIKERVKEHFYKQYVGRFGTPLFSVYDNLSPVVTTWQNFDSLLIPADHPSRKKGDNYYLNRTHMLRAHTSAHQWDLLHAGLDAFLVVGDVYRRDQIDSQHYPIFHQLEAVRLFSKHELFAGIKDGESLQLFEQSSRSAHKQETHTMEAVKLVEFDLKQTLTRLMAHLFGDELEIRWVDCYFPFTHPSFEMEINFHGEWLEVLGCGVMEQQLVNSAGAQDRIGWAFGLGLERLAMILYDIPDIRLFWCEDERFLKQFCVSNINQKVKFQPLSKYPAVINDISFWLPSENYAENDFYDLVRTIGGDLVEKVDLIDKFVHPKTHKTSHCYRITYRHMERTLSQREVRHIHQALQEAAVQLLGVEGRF
Kind of experiment: Human mitochondrial PheRS aminoacylation assay. The settings on record: 132 μM compound; 0.2 μM hmPheRS; average of three assays. It counts as biochemical.

Setting [10] is: IC50s at five Phe concentrations 25 to 300 μM, ATP fixed at 2.5 mM.
The mark [11] stands for this setting: IC50s at six ATP concentrations 25 to 1000 μM, Phe fixed at 100 μM.

Chain of S. pneumoniae PheRS (Q04LU1 whole entry): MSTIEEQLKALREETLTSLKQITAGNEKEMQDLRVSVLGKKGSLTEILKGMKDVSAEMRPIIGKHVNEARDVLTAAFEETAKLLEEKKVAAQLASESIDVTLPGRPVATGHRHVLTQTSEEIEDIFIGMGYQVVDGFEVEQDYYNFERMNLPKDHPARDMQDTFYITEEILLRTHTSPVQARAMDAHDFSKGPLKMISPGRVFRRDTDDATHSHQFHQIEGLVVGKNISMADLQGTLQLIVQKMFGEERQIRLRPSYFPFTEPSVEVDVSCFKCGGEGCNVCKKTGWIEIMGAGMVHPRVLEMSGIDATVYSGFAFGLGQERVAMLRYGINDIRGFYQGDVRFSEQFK
Chain of P. aeruginosa PheRS (Q9I0A4 whole entry): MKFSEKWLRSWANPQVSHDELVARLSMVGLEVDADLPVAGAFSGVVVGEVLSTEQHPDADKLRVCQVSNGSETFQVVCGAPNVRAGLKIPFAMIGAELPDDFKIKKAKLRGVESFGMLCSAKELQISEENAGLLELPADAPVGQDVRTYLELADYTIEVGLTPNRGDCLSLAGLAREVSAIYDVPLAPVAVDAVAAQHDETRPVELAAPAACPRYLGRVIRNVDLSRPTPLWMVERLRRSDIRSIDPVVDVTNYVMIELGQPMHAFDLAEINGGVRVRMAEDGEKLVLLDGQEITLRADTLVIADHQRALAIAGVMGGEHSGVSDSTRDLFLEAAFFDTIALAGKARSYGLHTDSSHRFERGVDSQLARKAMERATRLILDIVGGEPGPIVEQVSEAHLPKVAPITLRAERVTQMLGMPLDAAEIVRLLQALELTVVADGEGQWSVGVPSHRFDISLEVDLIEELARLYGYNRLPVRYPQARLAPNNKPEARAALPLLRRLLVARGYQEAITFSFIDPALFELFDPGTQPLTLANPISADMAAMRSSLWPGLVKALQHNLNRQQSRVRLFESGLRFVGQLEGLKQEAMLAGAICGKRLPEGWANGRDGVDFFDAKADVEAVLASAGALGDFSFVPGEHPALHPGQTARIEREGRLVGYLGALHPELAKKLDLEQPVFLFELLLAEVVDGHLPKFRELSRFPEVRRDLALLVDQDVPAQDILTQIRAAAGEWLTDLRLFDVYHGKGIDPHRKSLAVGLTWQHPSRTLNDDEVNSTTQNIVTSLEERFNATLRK
Chain of P. aeruginosa PheRS (Q9I0A3 whole entry): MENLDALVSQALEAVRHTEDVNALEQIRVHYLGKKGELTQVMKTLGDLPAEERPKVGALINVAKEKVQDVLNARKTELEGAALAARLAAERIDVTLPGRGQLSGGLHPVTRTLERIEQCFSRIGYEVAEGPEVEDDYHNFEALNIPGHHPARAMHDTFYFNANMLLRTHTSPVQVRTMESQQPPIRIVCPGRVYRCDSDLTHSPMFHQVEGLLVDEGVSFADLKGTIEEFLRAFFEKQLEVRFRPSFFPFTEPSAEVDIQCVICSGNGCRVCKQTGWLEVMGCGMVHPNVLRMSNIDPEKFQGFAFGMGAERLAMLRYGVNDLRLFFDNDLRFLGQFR

As to `C[C@@H]1C[C@@H]([C@H](O)CC2CC(=O)NC(=O)C2)C(=O)[C@@H](C)C1` [cycloheximide], the “inhibition of protein synthesis” value in experiment [1] is “inhibited”.

As a reminder, the IC50 is the point on the concentration scale where inhibition reaches its midpoint. A word on the Ki: it is the dissociation constant of the complex between target and ligand, obtained from inhibition or displacement. For the molecule `Cc1cc2c(C(C)C)c(O)c(O)c(C=O)c2c(O)c1-c1c(C)cc2c(C(C)C)c(O)c(O)c(C=O)c2c1O` [BPP_03B04, gossypol], the “inhibition of protein synthesis” value in experiment [2] is “no inhibition”. The MIC is 128 µg/mL (≈ 247 µM) against E. coli (ATCC 25922); 16 µg/mL (≈ 30.9 µM) in experiment [3]; 32 µg/mL (≈ 61.7 µM) with E. faecalis (ATCC 29212); 16 µg/mL (≈ 30.9 µM) in [4]; 32 µg/mL (≈ 61.7 µM) in [5]; 128 µg/mL (≈ 247 µM) in the experiment on E. coli tolC. Further, the MIC in [6] turned out to be 16 µg/mL (≈ 30.9 µM); in [7], 16 µg/mL (≈ 30.9 µM); in experiment [8] it was 32 µg/mL (≈ 61.7 µM); with S. aureus (ATCC 29213) it was 16 µg/mL (≈ 30.9 µM). The IC50 is 2300 nM at P. aeruginosa PheRS and 4.9 µM at S. pneumoniae PheRS. In addition, the results for the Ki at P. aeruginosa PheRS and at S. pneumoniae PheRS were 830 nM and 980 nM, respectively. For the same molecule, the “mode of action relative to Phe” value at P. aeruginosa PheRS (setting [10]) and at S. pneumoniae PheRS (setting [10]) was “competitive” each time. The “mode of action relative to ATP” value at P. aeruginosa PheRS (setting [11]) and on S. pneumoniae PheRS (setting [11]) was “uncompetitive” throughout. Besides, the “decrease of hmPheRS activity” value in experiment [9] is listed as “approximately 80%”.

The values are drawn from paper PMC4439361 (Current drug discovery technologies, 2015).
